Test results from ChEMBL document CHEMBL5352430, “Multi-parameter optimization: Development of a morpholin-3-one derivative with an improved kinetic profile for imaging monoacylglycerol lipase in the brain” (Eur J Med Chem, 2022).

Assays:
[1] = Drug uptake in rat brain cortex; assay type: ADME, tissue-based; details: in vitro
[2] = Drug uptake in rat brain hippocampus; assay type: ADME, tissue-based; details: in vitro
[3] = Drug uptake in rat brain striatum; assay type: ADME, tissue-based; details: in vitro
[4] = Drug uptake in rat brain thalamus; assay type: ADME, tissue-based; details: in vitro
[5] = Drug uptake in rat brain cerebellum; assay type: ADME, tissue-based; details: in vitro
[6] = Drug uptake in rat brainstem; assay type: ADME, tissue-based; details: in vitro
[7] = Drug uptake in rat brain in presence of PF-06795071; assay type: ADME, tissue-based; details: in vitro
[8] = Drug uptake in rat brain in presence of SAR127303; assay type: ADME, tissue-based; details: in vitro
[9] = Lipophilicity, logD of the compound at pH 7.4 by shake flask assay; assay type: physicochemical; details: buffer
[10] = Drug uptake in mouse brain assessed as maximum standardized uptake value measured after 60 mins; assay type: ADME, tissue-based; details: in vivo, 1 h
Method in brief: (§1)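 Mouse dynamic PET. Tracer at 6.33–14.42 nmol/kg given by tail-vein injection; 60 min scan started 1 min later. Data expressed as SUV, i.e. decay-corrected regional radioactivity normalized to injected dose and body weight. Blocking: MAGLi432 at 5 mg/kg in DMSO/Tween80/saline 1/1/8, injected 5 min before tracer.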

[11] = Drug uptake in wild type mouse after 20 mins; assay type: ADME; details: in vivo; method in brief: as §1
[12] = Drug uptake in MAGL knock out mouse; assay type: ADME; details: in vivo; method in brief: as §1
[13] = Drug uptake in Mdrla/b-Bcrp KO mouse; assay type: ADME; details: in vivo; method in brief: as §1
[14] = Drug uptake in Mdrla/b-Bcrp KO mouse pretreated with MAGLi432; assay type: ADME; details: in vivo; method in brief: as §1
[15] = Drug uptake in mouse brain assessed as standardized uptake value measured after 2 mins; assay type: ADME, tissue-based; details: in vivo; method in brief: as §1

SMILES | Drug uptake [1] | Drug uptake [2] | Drug uptake [3] | Drug uptake [4] | Drug uptake [5] | Drug uptake [6] | Drug uptake [7] | Drug uptake [8] | logD [9] | SUVmax [10] | Drug uptake [11] | Drug uptake [12] | Drug uptake [13] | Drug uptake [14] | SUV [15]
O=C1CO[C@H]2CCN([11C](=O)N3CC(CCc4c(F)cccc4C(F)(F)F)C3)C[C@H]2N1 | Active | Active | Active | Active | Active | Not Active | Not Active | Not Active | 2.65 | 0.4 | Active | Not Active | Active | Not Active | 1.67
O=C1CO[C@H]2CCN([11C](=O)N3CC(OCc4ccc(C(F)(F)F)cc4Cl)C3)C[C@H]2N1 | – | – | – | – | – | – | – | – | – | – | – | – | – | – | 0.72
